The values below come from ChEMBL document CHEMBL1811918, “Sesquiterpene and norsesquiterpene derivatives from Sanicula lamelligera and their biological evaluation” (J Nat Prod, 2011).

Residues, ends and D or L forms follow the SMILES beside them. *: point of attachment. Cbz = O=C(OCc1ccccc1)* Some results are limits rather than exact numbers.

The subject of one data set is SW480. Put plainly: Cytostatic activity against human SW480 cells after […] by MTT assay. The class given is functional, cell-based. Put shortly:
(§1)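 MTT viability in human tumor lines exposed to a concentration series for 48 h. Adherent cells were allowed to attach for 12 h before dosing. Suspension cells were seeded immediately before dosing at (1–2) × 10^5 cells/mL. DMSO wells served as negative control and DDP (cisplatin) as positive control. IC50 was calculated from viability.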
A general note: Tetrazolium dyes change colour on reduction, which living cells bring about.

Another data set has as its system MCF7. Description: Cytostatic activity against human MCF7 cells after […] by MTT assay. The class given is functional, cell-based. Put shortly:
as §1

In the next data set the test system is A549. Description: Cytostatic activity against human A549 cells after […] by MTT assay. The class given is functional, cell-based. Put shortly: as §1
A short description of data set [1]: Therapeutic index, ratio of CC50 for human C8166 cells to EC50 for Human immunodeficiency virus 1 3B infected in human C8166 cells. To be noted: read-out: Ratio CC50/EC50. The class given is cell-based. The essentials: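 Ratio of CC50 (MTT viability of uninfected C8166 cells, 3 days, 37 C) to EC50 (syncytium counts in HIV-1 IIIB-infected C8166 cells, 3 days, 37 C).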

A short description of data set [2]: Cytotoxicity against human C8166 cells after 3 days by MTT assay. The class given is cell-based. Put shortly: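 C8166 cells were seeded in triplicate with or without a concentration series and held at 37 C for 3 days, with compound-free wells as negative control. Viable cells were quantified by MTT absorbance at 595/630 nm. CC50, the 50% reduction in viable cells, was taken from the dose–response curve.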

A further data set relates to RAW264.7. Description: Antiinflammatory against mouse RAW264.7 cells assessed as inhibition of LPS-induced nitric oxide production. The class given is functional, cell-based. Put shortly: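 Nitric oxide production was measured in LPS-stimulated RAW 264.7 macrophages, with DMSO wells as negative control and MG-132 as positive control. IC50 was derived.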
In another data set the test system is SMMC-7721. Description: Cytostatic activity against human SMMC7721 cells after […] by MTT assay. The class given is functional, cell-based. Put shortly: as §1
Data set [3] concerns Human immunodeficiency virus 1. Put plainly: Antiviral activity against Human immunodeficiency virus 1 3B infected in human C8166 cells assessed as numbers of syncytia after 3 days by syncytium counting. To be noted: C8166, 72 h.
The test system of another data set is HL-60. Put plainly: Cytostatic activity against human HL60 cells after […] by MTT assay. Type of data set: functional, cell-based. Put shortly: as §1
Data set [4] concerns Human immunodeficiency virus 1. Description: Antiviral activity against Human immunodeficiency virus 1 3B infected in human C8166 cells assessed as numbers of syncytia after 3 days by MTT assay. The class given is functional, organism-based. To be noted: C8166, 72 h. The essentials:
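Compounds at various concentrations were added to C8166 cells (8 × 10^5/mL) infected with HIV-1 IIIB and incubated at 37 C for 3 days. The cytopathic effect was scored by counting syncytia, with AZT as positive control. EC50 came from the percentage of syncytial cells relative to the infected untreated control.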

One may read the IC50 as the concentration that inhibits the measured activity by half. Usually CC50 stands for the concentration that lowers cell viability or growth by half. A lower CC50 goes with harm at low concentration. For orientation: EC50 means the concentration that produces a half-maximal response. Consider `CC(C)[C@H]1CC[C@@]2(C)[C@@H]1[C@@H]1O[C@]1(CO)CC[C@@H]2O` [SANICULAMOID B], for which the IC50 in the data set with SW480, in the data set with MCF7, with A549, with RAW264.7, in the data set on SMMC-7721 and with HL-60 was over 64.4 µM in each case. In addition, in data set [1], the selectivity ratio was determined as 2.9. The CC50 at 72 h in [2] is 358 µM. Moreover, in data set [3], the EC50 worked out at 126 µM.

In the case of `C[C@H](/C=C/[C@]12O[C@@]1(C)C[C@@H](O)CC2(C)C)O[C@@H]1O[C@H](CO)[C@@H](O)[C@H](O)[C@H]1O` [PHLOMUROSIDE], the IC50 in the data set on SW480, in the data set on MCF7, in the data set with A549, in the data set on RAW264.7, with SMMC-7721 and in the data set on HL-60 was over 64.4 µM in each case. Further, the CC50 at 72 h in data set [2] is over 258 µM. Also, the EC50 in data set [3] is over 258 µM.

Turning to `C=C(C)[C@@H]1CC[C@@]2(C)[C@H](O)CC[C@@](C)(O)[C@@H]2C1` [CYPERUSOL C], the IC50 in the data set with SW480, with MCF7, with A549, with RAW264.7, in the data set on SMMC-7721 and in the data set with HL-60 was over 64.4 µM throughout. Moreover, the selectivity ratio in data set [1] is over 2.8. In [2], this compound had a CC50 at 72 h of over 420 µM. In data set [3], the EC50 was 150 µM.

On to `C=C1CC[C@H]2[C@@H]([C@@H]3[C@@H]1CC[C@@]3(C)O)C2(C)C`, for which the IC50 in the data set with SW480, in the data set on MCF7, in the data set on A549, in the data set on RAW264.7, in the data set on SMMC-7721 and in the data set with HL-60 was over 64.4 µM throughout. In data set [1], the selectivity ratio amounted to 1.6. This compound also registered a CC50 at 72 h in [2] of 170 µM. Moreover, the EC50 in [3] was 104 µM.

In the case of `C=C1CC[C@H](O)[C@@]2(C)CC[C@@H]([C@@H](O)C(C)C)[C@H]12`, the IC50 in the data set with SW480, in the data set on MCF7, in the data set on A549, with RAW264.7, in the data set with SMMC-7721 and with HL-60 was over 64.4 µM throughout. Besides, the selectivity ratio in data set [1] is 2.4. In [2], this compound had a CC50 at 72 h of 398 µM. Besides, the EC50 in data set [3] stood at 167 µM.

On to `C=C1CC[C@@H](O)[C@]2(C)CC[C@H](CC(C)(C)O)[C@@H]12`, for which the IC50 in the data set on SW480, in the data set with MCF7, with A549, with RAW264.7, in the data set with SMMC-7721 and with HL-60 was over 64.4 µM throughout. This compound showed a cytotoxic concentration (CC50) at 72 h in data set [2] of over 420 µM. Besides, the EC50 in [3] was over 420 µM.

In the case of `CC(C)C[C@@H](C=O)NC(=O)[C@H](CC(C)C)NC(=O)[C@H](CC(C)C)NC(=O)OCc1ccccc1` [MG-132] (Cbz-Leu-Leu-Leu-aldehyde), the IC50 with RAW264.7 was 0.439 µM.

As for `CC(C)[C@H]1CC[C@@]2(C)[C@@H]1[C@H]1O[C@@H]2CC[C@@H]1C(=O)O` [SANICULAMOID A1], the IC50 in the data set on SW480, with MCF7, with A549, with RAW264.7, with SMMC-7721 and in the data set with HL-60 was over 64.4 µM throughout. Moreover, the selectivity ratio in data set [1] came out at 1.2. In addition, in [2], it took 195 µM to reach half-maximal cytotoxicity (CC50 at 72 h). Also, the EC50 in [3] was determined as 162 µM.

As for `CC(=O)/C=C/[C@@]1(O)C(C)=CC(=O)CC1(C)C`, the IC50 in the data set with SW480, in the data set with MCF7, with A549, in the data set with RAW264.7, with SMMC-7721 and in the data set on HL-60 was over 64.4 µM throughout. In [2], this compound yielded a CC50 at 72 h of over 450 µM. Besides, the EC50 in data set [3] is over 450 µM.

`CC(C)(O)[C@H]1C[C@H]2[C@H](CC[C@@]2(C)O)[C@](C)(O)C[C@@H]1O` [SANICULAMOID C]: the IC50 in the data set with SW480, in the data set with MCF7, with A549, with RAW264.7, in the data set with SMMC-7721 and with HL-60 was over 64.4 µM each time. Moreover, the CC50 at 72 h in [2] was over 368 µM. Moreover, in data set [3], the EC50 is over 368 µM.

As to `Cc1cn([C@H]2C[C@H](N=[N+]=[N-])[C@@H](CO)O2)c(=O)[nH]c1=O` [ZIDOVUDINE], the EC50 in data set [4] stood at 0.0045 µM. For the same compound, the selectivity ratio in data set [1] turned out to be 214000. Moreover, in data set [2], the CC50 at 72 h was 4070 µM.

Turning to `CC(C)C1=C[C@@H]2[C@H](CC[C@@]2(C)O)[C@@](C)(O)CC1` [GUAIANEDIOL], the IC50 with SW480, with MCF7, in the data set with A549, in the data set on RAW264.7, in the data set with SMMC-7721 and in the data set with HL-60 was over 64.4 µM throughout. Moreover, the CC50 at 72 h in data set [2] was over 420 µM. In data set [3], the EC50 was over 420 µM.

Take `C=C1CC[C@@H](O)[C@]2(C)CC[C@@](O)(C(C)C)C[C@@H]12`: the IC50 with SW480, with MCF7, in the data set with A549, in the data set with RAW264.7, in the data set on SMMC-7721 and in the data set with HL-60 was over 64.4 µM in each case. Further, the CC50 at 72 h in data set [2] is over 420 µM. Further, the EC50 in data set [3] was over 420 µM.

With `CC(=O)C=C=C1C(C)(C)C[C@H](O)C[C@@]1(C)O[C@@H]1O[C@H](CO)[C@@H](O)[C@H](O)[C@H]1O` [CITROSIDE B], the IC50 with SW480, in the data set on MCF7, in the data set on A549, with RAW264.7, in the data set with SMMC-7721 and in the data set with HL-60 was over 64.4 µM in each case. This compound also gave a CC50 at 72 h in [2] of over 259 µM. In addition, the EC50 in [3] is over 259 µM.

`CC(=O)CC[C@@H](C(C)C)[C@@H]1[C@H]2CCC(=O)[C@H]21` [SANICULAMOID D]: the IC50 in the data set with SW480, with MCF7, in the data set on A549, in the data set on RAW264.7, in the data set on SMMC-7721 and in the data set on HL-60 was over 64.4 µM each time. In addition, in [1], the selectivity ratio is over 2.3. Also, the CC50 at 72 h in data set [2] is over 450 µM. Further, in [3], the half-maximal effective concentration (EC50) came to 196 µM.

Consider `C=C1CC[C@@H](O)[C@@]2(C)CC[C@H](C(C)C)[C@@H](O)[C@H]12`, for which the 50% inhibitory concentration (IC50) stood at 37 µM with SW480; 35.3 µM in the data set with MCF7; 41.6 µM in the data set with A549; 28.1 µM in the data set on RAW264.7; 32.4 µM in the data set with SMMC-7721; 31.1 µM in the data set on HL-60. Also, in [1], the selectivity ratio is 2.1. This compound gave a CC50 at 72 h in data set [2] of 68.1 µM. Also, the EC50 in data set [3] came to 31.9 µM.
